# In ChEMBL document CHEMBL4028903 (J Med Chem, 2017):
# Active and inactive are the calls of the source. No cut-off for these calls is given here.
# Tests used:
# [1] = AUC (0 to 24 hrs) in Sprague-Dawley rat at 0.01 mg/kg, po qd administered via gavage measured on day 1 by LC-MS/MS analysis; format: ADME, organism-based; set-up: dose 0.01 mg/kg, time < 24 hr, route oral; conditions: in vivo
# [2] = Clearance in dog at 0.5 mg/kg, iv by LC-MS/MS analysis; format: ADME, organism-based, Canis lupus familiaris; conditions: in vivo
# How it was run: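 Single IV dose given as a solution. Mouse received 5 mg/kg in 75% PEG300:25% D5W. Dog received 0.5 mg/kg in 20% PEG300, 5% solutol and 75% carbonate buffer pH = 8.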
# [3] = AUC in dog at 2 mg/kg, po administered via gavage by LC-MS/MS analysis; format: ADME, organism-based, Canis lupus familiaris; conditions: in vivo
# How it was run: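 Single oral dose given as a suspension in 0.5% methylcellulose, 0.5% Tween80 and 99% water. Doses were 10 mg/kg in mouse, 1 mg/kg in rat and 2 mg/kg in dog.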
# Rattus norvegicus [4] = assay: Dose normalized AUC (0 to 24 hrs) in Sprague-Dawley rat at 0.003 mg/kg, po qd administered via gavage measured on day 1 by LC-MS/MS analysis; format: ADME, organism-based; conditions: in vivo
# Canis familiaris [5] = assay: Drug metabolism in dog assessed as taurine conjugated metabolite formation at 0.5 mg/kg, iv or 2 mg/kg, po administered via gavage by LC-MS/MS analysis; format: ADME, organism-based, Canis lupus familiaris; conditions: in vivo
# How it was run: (§1)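 Plasma samples were taken from the dog PK studies. The IV solution was 20% PEG300, 5% solutol and 75% carbonate buffer pH = 8. The PO suspension was 0.5% methylcellulose, 0.5% Tween80 and 99% water. Samples were screened for taurine- and glycine-conjugated metabolites and for the acylglucuronide.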
# Rattus norvegicus [6] = assay: In vivo agonist activity at FXR in Sprague-Dawley rat assessed as downregulation of CYP8B1 mRNA level in liver at 0.003 mg/kg, po qd for 14 days measured 7 hrs post last dose on day 14 by qPCR analysis; format: functional, organism-based
# Canis familiaris [7] = assay: Drug metabolism in dog assessed as glycine conjugated metabolite formation at 0.5 mg/kg, iv or 2 mg/kg, po administered via gavage by LC-MS/MS analysis; format: ADME, organism-based, Canis lupus familiaris; conditions: in vivo; how it was run: as §1
# [8] = AUC (0 to 24 hrs) in Sprague-Dawley rat at 3 mg/kg, po qd administered via gavage measured on day 1 by LC-MS/MS analysis; format: ADME, organism-based; set-up: time < 24 hr, dose 3 mg/kg, route oral; conditions: in vivo
# [9] = Drug uptake in Sprague-Dawley rat plasma at 0.1 mg/kg, po qd administered via gavage measured 1 hr post last dose on day 14 by LC-MS/MS analysis; format: ADME, organism-based
# [10] = Cmax in Sprague-Dawley rat at 0.1 mg/kg, po qd administered via gavage measured on day 11 by LC-MS/MS analysis; format: ADME, organism-based; set-up: dose 0.1 mg/kg, route oral; conditions: in vivo
# [11] = target: T1, Bile acid receptor (Rattus norvegicus) (UniProt Q62735); assay: Agonist activity at FXR in rat primary hepatocytes assessed as induction of SHP mRNA level after 24 hrs by qPCR analysis; format: cell-based
# T1 sequence (whole entry): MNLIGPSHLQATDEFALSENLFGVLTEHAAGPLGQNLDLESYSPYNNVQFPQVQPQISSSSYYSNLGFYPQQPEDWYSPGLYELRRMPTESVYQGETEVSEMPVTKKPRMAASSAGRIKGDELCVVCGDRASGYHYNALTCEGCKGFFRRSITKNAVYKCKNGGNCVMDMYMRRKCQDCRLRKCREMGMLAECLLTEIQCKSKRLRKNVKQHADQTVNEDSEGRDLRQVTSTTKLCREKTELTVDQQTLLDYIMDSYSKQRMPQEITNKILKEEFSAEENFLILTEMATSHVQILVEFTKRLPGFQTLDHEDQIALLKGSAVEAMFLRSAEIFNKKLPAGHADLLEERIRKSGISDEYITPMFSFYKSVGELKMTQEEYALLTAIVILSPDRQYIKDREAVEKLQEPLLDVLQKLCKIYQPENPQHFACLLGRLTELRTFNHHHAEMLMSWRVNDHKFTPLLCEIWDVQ
# [12] = Cmax in Sprague-Dawley rat at 0.003 mg/kg, po qd administered via gavage measured on day 1 by LC-MS/MS analysis; format: ADME, organism-based; set-up: dose 0.003 mg/kg, route oral; conditions: in vivo
# [13] = Cmax in Sprague-Dawley rat at 0.01 mg/kg, po qd administered via gavage measured on day 1 by LC-MS/MS analysis; format: ADME, organism-based; set-up: dose 0.01 mg/kg, route oral; conditions: in vivo
# [14] = Cmax in Sprague-Dawley rat at 1 mg/kg, po qd administered via gavage measured on day 11 by LC-MS/MS analysis; format: ADME, organism-based; set-up: dose 1 mg/kg, route oral; conditions: in vivo
# [15] = Drug uptake in Sprague-Dawley rat plasma at 1 mg/kg, po qd administered via gavage measured 1 hr post last dose on day 14 by LC-MS/MS analysis; format: ADME, organism-based
# [16] = Drug uptake in Sprague-Dawley rat liver at 0.01 mg/kg, po qd administered via gavage measured 1 hr post last dose on day 14 by LC-MS/MS analysis; format: ADME, organism-based; conditions: read-out: Drug uptake
# How it was run: (§2)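 Drug concentration in liver was quantified from tissue homogenates, so these are total levels. Unbound liver concentration was not determined.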
# Rattus norvegicus [17] = assay: In vivo agonist activity at FXR in Sprague-Dawley rat assessed as induction of BSEP mRNA level in liver at 0.003 mg/kg, po qd for 14 days measured 7 hrs post last dose on day 14 by qPCR analysis; format: functional, organism-based
# [18] = Drug uptake in Sprague-Dawley rat plasma at 3 mg/kg, po qd administered via gavage measured 1 hr post last dose on day 14 by LC-MS/MS analysis; format: ADME, organism-based
# [19] = Drug uptake in Sprague-Dawley rat liver at 0.3 mg/kg, po qd administered via gavage measured 7 hrs post last dose on day 14 by LC-MS/MS analysis; format: ADME, organism-based; conditions: read-out: Drug uptake; how it was run: as §2
# Rattus norvegicus [20] = assay: In vivo agonist activity at FXR in po dosed Sprague-Dawley rat assessed as induction of SHP mRNA level in ileum administered once daily for 14 days measured 7 hrs post last dose on day 14 by qPCR analysis; format: functional
# [21] = Volume of distribution at steady state in rat at 3 mg/kg, iv or 1 mg/kg, po administered via gavage by LC-MS/MS analysis; format: ADME, organism-based; conditions: in vivo, read-out: Vdss
# How it was run: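 IV dosing used a solution in 75% PEG300:25% D5W for mouse and rat, and a solution in 20% PEG300, 5% solutol, 75% carbonate buffer pH 8 for dog. PO dosing used a suspension in 0.5% methylcellulose, 0.5% Tween80, 99% water for all three species.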
# [22] = Half life in dog at 0.5 mg/kg, iv by LC-MS/MS analysis; format: ADME, organism-based, Canis lupus familiaris; conditions: in vivo
# How it was run: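 Single IV dose given as a solution. Mouse and rat received it in 75% PEG300:25% D5W. Dog received it in 20% PEG300, 5% solutol and 75% carbonate buffer pH = 8. Plasma was sampled for PK parameters.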
# Rattus norvegicus [23] = assay: Dose normalized AUC (0 to 24 hrs) in Sprague-Dawley rat at 0.01 mg/kg, po qd administered via gavage measured on day 11 by LC-MS/MS analysis; format: ADME, organism-based; conditions: in vivo
# [24] = Drug uptake in Sprague-Dawley rat liver at 0.3 mg/kg, po qd administered via gavage measured 1 hr post last dose on day 14 by LC-MS/MS analysis; format: ADME, organism-based; conditions: read-out: Drug uptake; how it was run: as §2
# [25] = Oral bioavailability in rat at 10 mg/kg administered via gavage by LC-MS/MS analysis; format: ADME, organism-based; conditions: in vivo
# How it was run: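 Rats were dosed IV as a solution in 75% PEG300:25% D5W, or orally as a suspension in 0.5% methylcellulose, 0.5% Tween80 and 99% water.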
structure (smiles),measurement,setting,value
O=C(O)c1cc(F)c2nc(N3C4CCC3CC(OCc3c(-c5ccccc5OC(F)(F)F)noc3C3CC3)C4)sc2c1 (stereo not given),AUC(0-t) at 24 h,[1],0.004 µM·h
same,clearance,[2],1.5 mL/min/kg
same,AUC,[3],3.66 µM·h
same,AUC/dose,Rattus norvegicus [4],668 nM·h
same,Drug metabolism,Canis familiaris [5],Metabolite_Notdetected
same,Activity,Rattus norvegicus [6],Active
same,Drug metabolism,Canis familiaris [7],Metabolite_Notdetected
same,AUC(0-t) at 24 h,[8],1.34 µM·h
same,concentration at 1 h,[9],3.95 nM
same,Cmax,[10],7.1 nM
same,Activity,[11],Dose-dependent effect
same,Cmax,[12],0.15 nM
same,Cmax,[13],0.44 nM
same,Cmax,[14],43.1 nM
same,concentration at 1 h,[15],16.4 nM
same,concentration at 1 h,[16],8.35 nM
same,Activity,Rattus norvegicus [17],Active
same,concentration at 1 h,[18],62.6 nM
same,concentration at 7 h,[19],92.8 nM
same,ED50,Rattus norvegicus [20],0.01 mg/kg
same,Vd,[21],0.72 L/kg
same,half-life,[22],7.4 h
same,AUC/dose,Rattus norvegicus [23],496 nM·h
same,concentration at 1 h,[24],84.5 nM
same,bioavailability,[25],20%
